Measured values: publication PMC3668520 (FEBS Open Bio, 2013)

Experiments:
[1] = tested on: FLAG-tagged human EBI2 (p38 phosphorylation); assay: p38 phosphorylation in CHO cells stably expressing EBI2; type: cell-based; conditions: serum-starved CHO EBI2 cells; ptx-sensitive
[2] = tested on: FLAG-tagged human EBI2 (ERK1/2 phosphorylation); assay: ERK1/2 phosphorylation in CHO cells stably expressing EBI2; type: cell-based; conditions: 10 min, read-out: EC50, ERK1/2 activation
[3] = tested on: B cells isolated from wt and EBI2-overexpressing C57BL/6 mice; assay: Ex vivo B cell chemotaxis; type: cell-based, mouse
Summary of the method: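 B cells came from wt and EBI2-overexpressing C57BL/6 mice. 7α,25-OHC and/or test compound was placed in the lower chamber, and 200,000 cells went onto 5 μm-pore filters. After 5 h at 37 °C, migrated cells were quantified by CellTiterGlo luminescence. Agonist response is expressed as chemotactic index (four experiments). Inhibition was tested on EBI2-overexpressing cells with 0.1 nM 7α,25-OHC, relative to agonist alone (three experiments).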

FLAG-tagged human EBI2 = FLAG-tagged human EBI2 (Homo sapiens, UniProt P32249); assay: [35S]GTPγS binding to membranes from CHO cells stably expressing EBI2; type: biochemical
Sequence of FLAG-tagged human EBI2 (P32249 whole entry): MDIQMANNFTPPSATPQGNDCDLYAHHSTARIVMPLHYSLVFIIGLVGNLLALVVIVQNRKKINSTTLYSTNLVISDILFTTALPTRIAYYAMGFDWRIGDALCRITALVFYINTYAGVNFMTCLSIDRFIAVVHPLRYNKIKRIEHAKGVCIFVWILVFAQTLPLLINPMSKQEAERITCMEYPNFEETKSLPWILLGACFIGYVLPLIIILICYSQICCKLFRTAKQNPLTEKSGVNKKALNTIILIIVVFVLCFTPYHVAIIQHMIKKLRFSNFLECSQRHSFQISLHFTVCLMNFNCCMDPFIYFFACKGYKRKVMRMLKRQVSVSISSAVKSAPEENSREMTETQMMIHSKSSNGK
Summary of the method: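 Membranes from CHO Flp-In cells stably expressing M1-FLAG-EBI2 or pcDNA5 (10 μg) were incubated 30 min with ligands and 1 nM [35S]GTPγS. WGA SPA beads (2.8 mg/mL) were then added for 30 min, followed by centrifugation and scintillation counting. Nonspecific binding was defined with 40 μM unlabelled GTPγS. Inhibition was run at 1 nM 7α,25-OHC. Agonist curves were run at 0, 100 nM, 1 μM and 10 μM antagonist. Kd and slope come from Schild regression (x-intercept). Three independent experiments.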

EBI2 = conditions: at 5 μM; ref PubChem BioAssay ID: 651636; cited from earlier work

| EC50 [2] [nM] | EC50 ([3]; Mus musculus, B-cell, read-out: EC50, chemotaxis) [nM] | EC50 (FLAG-tagged human EBI2) [nM] | SMILES | p38 activation [1] | Concentration at which chemotaxis peaked ([3]; both wt and EBI2-OE B cells) [nM] | Suppression of 7α,25-OHC-induced β-arrestin recruitment (EBI2) |
| --- | --- | --- | --- | --- | --- | --- |
| 3 | 0.1 | 1 | C[C@H](CCCC(C)(C)O)[C@H]1CC[C@H]2[C@@H]3[C@H](O)C=C4C[C@@H](O)CC[C@]4(C)[C@H]3CC[C@]12C [7α,25-OHC, 7α,25-dihydroxycholesterol] | dose-dependently activated | 1 |  |
|  |  |  | O=C(/C=C/c1ccc(Cl)cc1)N1CCN(c2c(Cl)cccc2[N+](=O)[O-])CC1 [CID: 5804570] |  |  | best compound |
